In data set [1] the test system is Human immunodeficiency virus 1. Kind of data set: Antiviral activity against HIV1 3B infected in human MT4 cells assessed as inhibition of viral infections in presence of 50 % normal human serum. The conditions noted are these: Human immunodeficiency virus 1, 3B, read-out: CIC95. It counts as functional. A digest of the protocol: (§1)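 Spread assay measuring inhibition of HIV-1 IIIb infection spread in MT-4 T-lymphoid cell culture. The medium held 10% fetal bovine serum for line 3 and 50% normal human serum for line 4. The readout is the 95% inhibitory concentration (CIC95).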

The nature of data set [2]: Oral bioavailability in rat at 3 mg/kg. Conditions: in vivo. It counts as ADME, organism-based. The gist of the method: (§2)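 The iv dose was given in DMSO/PEG400/H2O (20–40–40%) and the oral dose in 1% methylcellulose. Terminal-phase plasma half-life was taken from the iv administration and AUC from the oral administration.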
Data set [3] has as its target Human immunodeficiency virus type 1 integrase (Human immunodeficiency virus 1, UniProt Q7ZJM1). Kind of data set: Inhibition of HIV 1 recombinant integrase. A digest of the protocol:
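Recombinant HIV-1 integrase was pre-assembled on immobilized oligonucleotides. Inhibitor was added after assembly and washing. IC50 is the inhibitor concentration that reduces integrase activity by 50%.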

Data set [4] in a line: Terminal phase half life in rat at 3 mg/kg, po and 3 mg/kg, iv. In kind it is ADME, organism-based. Conditions: in vivo, read-out: beta t1/2 (converted). The gist of the method: as §2
For data set [5], the system named is Human immunodeficiency virus 1. The data set is described as follows: Antiviral activity against HIV1 3B infected in human MT4 cells assessed as inhibition of viral infections in presence of 10% fetal bovine serum. In kind it is functional. The conditions noted are these: Human immunodeficiency virus 1, 3B, read-out: CIC95. The gist of the method:
as §1

Data set [6] is described as follows: AUC in rat at 3 mg/kg, po and 3 mg/kg, iv. It counts as ADME, organism-based. Conditions: plasma. The gist of the method: as §2
Data set [7] can be described thus: Plasma clearance in rat at 3 mg/kg, po and 3 mg/kg, iv. In kind it is ADME, organism-based. The gist of the method:
as §2

The species named for the next data set is Homo sapiens. Kind of data set: Plasma protein binding in human. The conditions noted are these: read-out: PPB (converted).
Data set [8] has as its system Human immunodeficiency virus 1. Kind of data set: Antiviral activity against HIV1 harboring integrase N155S mutant relative to wild type. It counts as functional.
Data set [9] deals with Human immunodeficiency virus 1. Kind of data set: Antiviral activity against HIV1 harboring integrase T125K mutant relative to wild type. In kind it is functional.
Data set [10] has as its system Human immunodeficiency virus 1. The data set is described as follows: Antiviral activity against HIV1 harboring integrase T66/L74M and V151L double mutant relative to wild type. In kind it is functional.
Data set [11] relates to Human immunodeficiency virus 1. The data set is described as follows: Antiviral activity against HIV1 harboring integrase T66I and S153Y double mutant relative to wild type. It counts as functional.
The nature of data set [12]: Oral bioavailability in dog at 1 mg/kg. In kind it is ADME, organism-based, Canis lupus familiaris. Conditions: in vivo. A digest of the protocol: as §2
A short description of data set [13]: Terminal phase half life in dog at 1 mg/kg, iv and 2 mg/kg, po. Conditions: in vivo, read-out: beta t1/2 (converted).
The test system of data set [14] is Human immunodeficiency virus 1. Kind of data set: Antiviral activity against HIV1 harboring integrase T66I mutant relative to wild type. It counts as functional.
For data set [15], the system named is Human immunodeficiency virus 1. The data set is described as follows: Antiviral activity against HIV1 harboring integrase T125K and […] double mutant relative to wild type. It counts as functional.
Data set [16] has as its system Human immunodeficiency virus 1. Kind of data set: Antiviral activity against HIV1 harboring integrase V151I mutant relative to wild type. In kind it is functional.
The nature of data set [17]: AUC in dog at 1 mg/kg, iv and 2 mg/kg, po. The conditions noted are these: plasma.
Data set [18] relates to Human immunodeficiency virus 1. The data set is described as follows: Antiviral activity against HIV1 harboring integrase T66I and M154I double mutant relative to wild type. In kind it is functional.
In data set [19] the test system is Human immunodeficiency virus 1. The data set is described as follows: Antiviral activity against HIV1 harboring integrase F121Y mutant relative to wild type.
Data set [20] is described as follows: Metabolic stability in rat liver microsomes assessed as oxidation rate after 1 hr in presence of NADPH. It counts as ADME, Microsome. The gist of the method: (§3)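 Rat liver microsomes (1 mg/mL) were incubated with test compound for 1 h. The cofactor was UDPGA for glucuronidation and NADPH for oxidation. Substrate loss was measured by LC/MS/MS and expressed as % of initial remaining.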
A general note: Liver microsomes are a subcellular fraction often used to study metabolism.

Data set [21] can be described thus: Plasma protein binding in rat. It counts as ADME, cell-free. The conditions noted are these: read-out: PPB (converted).
Data set [22] in a line: Metabolic stability in rat liver microsomes assessed as glucuronidation rate after 1 hr in presence of UDPGA. It counts as ADME, Microsome. The gist of the method:
as §3

Structures are written as SMILES.

By IC50 is commonly meant the concentration that inhibits the measured activity by half. One may read the AUC as the area under the concentration-time curve, a measure of exposure.

Sequence of Human immunodeficiency virus type 1 integrase (Q7ZJM1 whole entry): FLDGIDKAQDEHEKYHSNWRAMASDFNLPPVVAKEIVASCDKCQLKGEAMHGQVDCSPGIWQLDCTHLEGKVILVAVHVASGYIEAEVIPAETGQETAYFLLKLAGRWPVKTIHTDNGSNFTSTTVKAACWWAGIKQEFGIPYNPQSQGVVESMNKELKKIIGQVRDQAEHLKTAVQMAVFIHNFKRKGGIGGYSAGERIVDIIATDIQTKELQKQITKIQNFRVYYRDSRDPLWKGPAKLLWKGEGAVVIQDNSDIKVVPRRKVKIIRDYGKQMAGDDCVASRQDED

With `CC(=O)N1C[C@@H](F)C[C@H]1c1nc(C(=O)NCc2ccc(F)c(C)c2)c(O)c(=O)n1C`, the IC95 stood at 31 nM in data set [1] and 16 nM in [5]. The bioavailability in data set [2] is 17%. Moreover, the IC50 in [3] came out at 27 nM. In addition, the half-life in data set [4] is 1.4 h. The AUC in data set [6] is 0.5 µM·h. In [7], this compound returned a clearance of 39 mL/min/kg.

Turning to `CC(=O)N1C[C@@H](F)C[C@H]1c1nc(C(=O)NCc2ccc(C)c(Cl)c2)c(O)c(=O)n1C`, in the data set filed under Homo sapiens, the fraction unbound is 0.022. Moreover, the “Ratio IC50” value was 8 in data set [8]; 1 in data set [9]; 2.5 in [10]; 0.8 in [11]; 1 in data set [14]; 3.5 in data set [15]. Further, the “Ratio IC50” value in data set [16] was 1; in data set [18], 0.8; in data set [19], 1.5. For the same compound, the IC95 in [1] stood at 46 nM; in data set [5] it was 5 nM. Further, the bioavailability in [12] was found to be 80%; in data set [2] it was 94%. Further, the half-life in data set [13] was 1.2 h; in [4] it was 3 h. In data set [3], the 50% inhibitory concentration (IC50) was determined as 32 nM. The AUC in data set [17] was found to be 6.4 µM·h; in [6], 3.7 µM·h. In [7], this compound yielded a clearance of 29 mL/min/kg.

As to `COC(=O)N1C[C@@H](F)C[C@H]1c1nc(C(=O)NCc2ccc(C)c(Cl)c2)c(O)c(=O)n1C`, the IC95 in data set [1] turned out to be 63 nM; in data set [5], 16 nM. For the same compound, the bioavailability in data set [2] was found to be 10%. Also, the IC50 in data set [3] amounted to 20 nM. Moreover, in data set [4], the half-life is 7.4 h. Besides, the AUC in data set [6] was 1.2 µM·h. For the same compound, in data set [7], the clearance was 9.9 mL/min/kg.

`COC(=O)N1C[C@@H](F)C[C@H]1c1nc(C(=O)NCc2ccc(F)c(Cl)c2)c(O)c(=O)n1C`: the IC95 in [1] was 31 nM; in data set [5] it was 16 nM. For the same compound, in data set [2], the bioavailability turned out to be 25%. Also, the IC50 in data set [3] was determined as 19 nM. For the same compound, in data set [4], the half-life is 1.5 h. In [6], this compound returned an AUC of 1.3 µM·h. Further, in data set [7], the clearance amounted to 21 mL/min/kg.

With `Cn1c([C@@H]2C[C@H](F)CN2C2CC2)nc(C(=O)NCc2ccc(F)cc2)c(O)c1=O`, the IC95 in data set [1] amounted to 250 nM; in data set [5], 63 nM. Also, in [3], the IC50 came out at 20 nM.

Turning to `Cn1c([C@@H]2C[C@H](F)CN2Cc2ccon2)nc(C(=O)NCc2ccc(F)cc2)c(O)c1=O`, the IC95 in data set [1] amounted to 625 nM; in data set [5], 156 nM. The IC50 in data set [3] was found to be 10 nM.

Turning to `CC(=O)N1C[C@@H](F)C[C@H]1c1nc(C(=O)NCc2ccc(F)cc2)c(O)c(=O)n1C`, the fraction unbound in the data set listed under Homo sapiens was 0.21; in [21], 0.37. The remaining at 1 h stood at 40% in data set [20] and 43% in data set [22]. Also, the “Ratio IC50” value in data set [8] turned out to be 15; in data set [10] it was 10; in [11], 5; in [15], 15; in data set [18] it was 2. Moreover, the IC95 was 17 nM in [1] and 14 nM in [5]. The bioavailability in [2] is 31%. Also, the IC50 in data set [3] came to 15 nM. In addition, the half-life in [4] is 0.3 h. The AUC in [6] is 1.2 µM·h. Further, the clearance in data set [7] is 64 mL/min/kg.

On to `COC(=O)N1C[C@@H](F)C[C@H]1c1nc(C(=O)NCc2ccc(F)cc2)c(O)c(=O)n1C`, for which the IC95 was determined as 63 nM in [1] and 31 nM in data set [5]. Also, the bioavailability in data set [2] came to 44%. For the same compound, the IC50 in data set [3] was found to be 10 nM. Besides, the half-life in data set [4] is 0.6 h. This compound showed an AUC in data set [6] of 1.2 µM·h. Moreover, in data set [7], the clearance was found to be 46 mL/min/kg.

For the compound `CN(C)C(=O)N1C[C@@H](F)C[C@H]1c1nc(C(=O)NCc2ccc(F)cc2)c(O)c(=O)n1C`, the IC95 in [1] and in [5] was 125 nM each time. In addition, the IC50 in [3] stood at 10 nM.

Take `Cn1c([C@@H]2C[C@H](F)CN2S(C)(=O)=O)nc(C(=O)NCc2ccc(F)cc2)c(O)c1=O`: the IC95 in data set [1] worked out at 125 nM; in [5], 31 nM. Also, in data set [3], the IC50 was found to be 15 nM.

Regarding `CN(C)S(=O)(=O)N1C[C@@H](F)C[C@H]1c1nc(C(=O)NCc2ccc(F)cc2)c(O)c(=O)n1C`, the IC95 in data set [1] came to 125 nM; in [5] it was 31 nM. Besides, in [2], the bioavailability is 16%. For the same compound, in data set [3], the IC50 turned out to be 9 nM. The compound further gave a clearance in data set [7] of 64 mL/min/kg.

Consider `Cn1c([C@@H]2C[C@H](F)CN2C(=O)c2cnccn2)nc(C(=O)NCc2ccc(F)cc2)c(O)c1=O`, for which the IC95 in data set [1] and in [5] was 16 nM in each case. Moreover, the bioavailability in data set [2] amounted to 18%. In addition, the IC50 in data set [3] stood at 10 nM. In addition, the half-life in data set [4] is 0.2 h. The same compound came in with an AUC in [6] of 2.3 µM·h. In addition, the clearance in [7] turned out to be 77 mL/min/kg.

`CN(C)C(=O)C(=O)N1C[C@@H](F)C[C@H]1c1nc(C(=O)NCc2ccc(F)cc2)c(O)c(=O)n1C`: the IC95 in data set [1] and in [5] was 16 nM in each case. Besides, the bioavailability in data set [2] was found to be 19%. Moreover, in [3], the IC50 is 21 nM. Also, the half-life in data set [4] is 1.6 h. Moreover, the area under the curve (AUC) in data set [6] stood at 0.2 µM·h. In data set [7], the clearance was determined as 138 mL/min/kg.

For the compound `CC(=O)N1C[C@@H](F)C[C@H]1c1nc(C(=O)NCc2ccc(F)c(Cl)c2)c(O)c(=O)n1C`, the “Ratio IC50” value in [8] came to 31; in data set [9] it was 1; in data set [10], 31; in data set [11] it was 3; in [14], 2; in data set [15] it was 17. In addition, the “Ratio IC50” value in data set [16] is given as 1; in data set [18], 3; in data set [19] it was 4. The figures for the IC95 in [1] and in [5] were 17 nM and 3 nM, respectively. Further, the bioavailability turned out to be 34% in [12] and 20% in data set [2]. In addition, the half-life was 7.1 h in data set [13] and 0.7 h in data set [4]. Also, the IC50 in data set [3] was found to be 24 nM. In addition, the AUC in data set [17] is 2.8 µM·h; in [6], 0.5 µM·h. This compound yielded a clearance in [7] of 43 mL/min/kg.

For the compound `CN1C[C@@H](F)C[C@H]1c1nc(C(=O)NCc2ccc(F)cc2)c(O)c(=O)n1C`, the values for the IC95 in data set [1] and in data set [5] were 125 nM and 63 nM, respectively. Besides, in [12], the bioavailability came to 116%. Also, in data set [13], the half-life was 3.7 h. Moreover, the IC50 in data set [3] turned out to be 23 nM. Besides, the AUC in data set [17] amounted to 23.1 µM·h; in data set [6], 4.5 µM·h. For the same compound, the clearance in data set [7] was 21 mL/min/kg.

The values above are taken from ChEMBL document CHEMBL1221284, “Development of 2-pyrrolidinyl-N-methyl pyrimidones as potent and orally bioavailable HIV integrase inhibitors” (Bioorg Med Chem Lett, 2010).
